The list is not random: actives were taken first. Their share in the collection is about 1.5%.
ERp5 block = inhibitors of ERp5-driven insulin aggregation, primary screen, biochemical, turbidity, absorbance 650 nm, single point. Protein disulfide-isomerase A6 (Homo sapiens), Q15084. 90 min. inhibition, % at 9.99 µM. hit rate 0.05% among 350,000. AID 651711, 2012;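 active means mean replicate inhibition above about 25%, with every replicate also reaching it, limit read from the data, passing the limit was not always enough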
S100A4 MyoIIA = inhibitors of S100A4-myosin IIA peptide binding, primary screen, biochemical, fluorescence polarization, TAMRA-MyoIIA peptide. Protein S100-A4 (Homo sapiens), P26447. inhibition, % at 10.7 µM. hit rate 0.14% among 360,000;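 active means mean inhibition of at least 70% across replicates, with every replicate also reaching that level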
Target sequence (P26447 whole entry, looked up): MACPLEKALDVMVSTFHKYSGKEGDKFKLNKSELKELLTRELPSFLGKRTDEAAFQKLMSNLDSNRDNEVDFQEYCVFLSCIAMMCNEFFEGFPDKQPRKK
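Test system: S100A4 monomer protein. Medium: HEPES buffer with Ca2+, pH 7.2. Reagent: fluorescent myosin IIA peptide, 5 nM. Compound dosing: single-point compound testing. Timing: 5 min between mix addition and reading. Benchmarks: DMSO neutral and TFP positive wells.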
PDI inh = inhibitors of human PDI, primary screen, biochemical, turbidity, single point, plate reader; Protein disulfide-isomerase (Homo sapiens), P07237; PDI insulin aggregation turbidity, A650, 90 min; inhibition, % at 10 µM; hit rate 0.052% among 350,000;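 active means mean inhibition across replicates of 30% or more, whatever share of single replicates reach that level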
INS-1E GSIS act = GLuc luminescence reporter in INS-1E cells, primary screen for activators of glucose-dependent secretion of insulin; INS-1E GLuc reporter insulin secretion, 2-3 h; AID 743287, 2014; hit rate 0.61% among 370,000; activation, % at 16.6 µM;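 active means lowest replicate activation of at least 40%, so every replicate reaches that level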;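 further: 0% = median of neutral control wells and 100% = median of IBMX positive control wells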
SIRT5 block = SIRT5 desuccinylase inhibitors, primary screen, biochemical, fluorescence imaging, single point, set 5; NAD-dependent protein deacylase sirtuin-5, mitochondrial (Homo sapiens), Q9NXA8; Purified SirT5, succinyl-peptide AMC, trypsin-coupled fluorescence; inhibition, % at 15 µM; hit rate 1.1% among 330,000; AID 652115, 2013; in the data active means inhibition above about 15%
Target sequence (Q9NXA8 whole entry, looked up): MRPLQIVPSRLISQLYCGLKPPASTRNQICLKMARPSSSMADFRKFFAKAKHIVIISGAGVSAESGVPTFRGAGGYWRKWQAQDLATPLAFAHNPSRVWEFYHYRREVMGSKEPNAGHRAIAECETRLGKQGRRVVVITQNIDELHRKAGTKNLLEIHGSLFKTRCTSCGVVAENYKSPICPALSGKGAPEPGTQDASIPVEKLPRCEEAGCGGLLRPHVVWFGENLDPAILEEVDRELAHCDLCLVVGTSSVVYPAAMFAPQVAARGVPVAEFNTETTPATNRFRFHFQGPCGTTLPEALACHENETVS
* hit, by the source's call; · = no result shown; ! = a repeat was not active.

SMILES	ERp5 block	S100A4 MyoIIA	PDI inh	INS-1E GSIS act	SIRT5 block
C[C@H]1CN([C@@H](C)CO)C(=O)CCCn2cc(nn2)CO[C@@H]1CN(C)Cc1cccc(C(F)(F)F)c1	44*	-6	·	-7	-20
Cc1cccc(S(=O)(=O)N2C[C@H]3[C@@H](c4ccccc42)[C@@H](CO)N3CC2CCCC2)c1	0	1	·	-24	15*
CC(=O)Nc1cccc(C(=O)N/N=C/c2ccc(F)cc2)c1	-2	-2	-10	9	-1
COc1ccc2c3c(n(C)c2c1)[C@H](CO)N(CC1CC1)CC31CN(C(=O)c2ccc(F)cc2)C1	·	·	·	-2	·
COc1ccc(C(=O)NC2CC3CCCC(C2)N3Cc2ccccc2)c(OC)c1 (stereo not drawn)	1	1	2	·	24*
CCOc1ccc(CCNC(=O)c2cc(C)on2)cc1OCC	-2	0	0	55*	-2
O=C(C[C@H]1C=C[C@H](NC(=O)CN2CCOCC2)[C@H](CO)O1)NCCc1ccccc1	-3	3	·	-5	17*
COc1ccc(S(=O)(=O)Nc2ccc3c(c2)C(=O)N([C@H](C)CO)C[C@@H](C)[C@H](CN(C)C(=O)Nc2ccccc2)OCCCC[C@@H](C)O3)cc1	·	·	·	-22	·
COc1cccc(NC(=O)c2oc3ccc(S(=O)(=O)N4CCOCC4)cc3c2C)c1	-5	0	7	10	-3
Cc1ccc(S(=O)(=O)N2C[C@@H](O)COC[C@H]3O[C@@H](CC(=O)N[C@@H]4CCN(Cc5ccccc5)C4)CC[C@@H]32)cc1	4	-1	·	-5	2
N#C/C(=C/c1ccc(-c2ccc(S(N)(=O)=O)cc2)o1)C(=O)Nc1ccccc1	·	·	6	116*	·
COc1ccc(C(CCN(Cc2ccc(OC)c(OC)c2)C(C)=O)c2ccccc2)cc1 (stereo not drawn)	-6	-2	14	-14	3
C=CC[C@@H](CC(=O)N(CCO)Cc1ccccc1)C(=O)N[C@H](COC(=O)[C@@H](CC=C)CC(=O)OC(C)(C)C)c1ccccc1	6	3	10	-18	20*
CCOc1ccc(CN2CCCC(CO)(Cc3ccccc3F)C2)cc1 (stereo not drawn)	-11	-8	10	-21	-1
C[C@H]1CN([C@@H](C)CO)C(=O)c2cccc(NS(=O)(=O)c3cn(C)cn3)c2O[C@H]1CN(C)Cc1ccccc1	-2	5	·	25	-1
COC(=O)[C@@H]1[C@@H](CO)[C@@H]2Cn3c(ccc(C4=CCCC4)c3=O)[C@@H]2N1C(=O)C1CCCC1	-2	3	·	10	-3
CC#CCN1C=C(C(=O)OCC)C(C)N(Cc2ccc(Br)cc2)S1(=O)=O (stereo not drawn)	-1	5	3	-12	-2
CCC(=O)N1C[C@@H](C)[C@H](OC)CN(C)C(=O)c2cc(NC(=O)Nc3cccc(F)c3)ccc2OC[C@@H]1C	-3	24	·	-24	15*
C[C@]12CC[C@@H]3c4ccc(O)cc4C(=O)C[C@H]3[C@@H]1CC[C@@H]2O	4	-2	39*	·	1
CCOC(=O)c1cc(-c2cc(OC)c(OC)c(OC)c2)nc2c1c(=O)[nH]c(=O)n2Cc1ccccc1	-10	-4	-2	-3	20*
Cc1ccc(-c2ccc(CN3C(C(C)C)C(=O)N(Cc4cn(CCC5OCCO5)nn4)CCS3(=O)=O)cc2)c(C)c1 (stereo not drawn)	3	0	·	-27	26*
CCCCOC(=O)c1cc(=O)[nH]c2ccccc12	-7	7	4	58*	-4
C[C@H](CO)N1C[C@H](C)[C@H](CN(C)Cc2ccccc2C(=O)O)Oc2cc(-c3ccc(C(=O)N(C)C)cc3)ccc2S1(=O)=O	3	7	·	18	5
FC(F)(F)CN1C[C@@H]2C(c3ccccc3)[C@H](C1)N2CC(F)(F)F (stereo partly drawn)	·	·	·	0	·
CCCNC(=O)[C@@H]1N[C@@H]2c3ccc(C4=CCCC4)c(=O)n3C[C@@H]2[C@H]1CO	-5	1	·	4	4
SMILES	ERp5 block	S100A4 MyoIIA	PDI inh	INS-1E GSIS act	SIRT5 block
C[C@@H]1CN([C@@H](C)CO)C(=O)c2ccccc2-c2ccccc2CO[C@@H]1CN(C)CC1CC1	-2	6	·	16	-5
Cc1ccc(-c2nn(-c3ccccc3)cc2C=C2SC(=S)N(CCS(=O)(=O)O)C2=O)cc1	-3	-5	-3	0	55*
COCC(=O)N1CC(=O)N2[C@H](C1)[C@@H](c1ccc(C#CC3CCCCC3)cc1)[C@@H]2CO	-2	-5	·	29	-2
O=C(NC[C@H]1CC[C@@H]2[C@@H](CN2S(=O)(=O)c2ccccc2[N+](=O)[O-])O1)C1CCC1	-3	-3	·	·	-3
COc1ccc([Si](C)(C)[C@H]2[C@H](CCn3cc([C@H](O)c4ccccc4)nn3)O[C@@]3(C(=O)N(Cc4cccc(N5CCOC5=O)c4)c4ccccc43)[C@@H]2C)cc1	-1	-49	·	·	23*
CC(=O)OCCNc1cc(Sc2nc3ccccc3[nH]2)c2nonc2c1[N+](=O)[O-]	·	·	5	121*	·
Cc1cc2ccccc2n1CCNC(=O)c1ccccc1	·	·	-2	-24	·
COc1cccc(C#Cc2ccc3c(c2)O[C@@H](CN(C)C(=O)c2ccccn2)[C@@H](C)CN([C@H](C)CO)S3(=O)=O)c1	4	-3	6	5	16*!
COc1ccc([Si](C)(C)[C@@H]2[C@@H](CCO)O[C@]3(C(=O)N(Cc4cccc(NC(C)=O)c4)c4ccccc43)[C@H]2C)cc1	3	30	·	·	21*
Cc1ccc(S(=O)(=O)Nc2ccc3c(c2)C(=O)N([C@@H](C)CO)C[C@H](C)[C@@H](CN(C)C(=O)Nc2cccc4ccccc24)OCCCC[C@@H](C)O3)cc1	-1	-4	·	-2	16*
C[C@H](O)C#Cc1ccc([C@@H]2[C@H]3CN(C(=O)c4cccc(F)c4)CCCCN3[C@H]2CO)cc1	-2	-4	·	10	4
Cc1ccc(S(=O)(=O)N(C)C[C@H]2Oc3c(NC(=O)C4CC4)cccc3C(=O)N([C@H](C)CO)C[C@@H]2C)cc1	-3	-15	·	0	-1
Cc1cccc(C)c1NC(=O)c1csc([C@@H]2O[C@H](CO)[C@H](O)[C@H](O)[C@H]2O)n1	1	-2	7	53*	·
O=C(Nc1nc(-c2ccccc2)cs1)C1COc2ccccc2O1 (stereo not drawn)	·	·	1	·	·

Bioassay records as filed in PubChem BioAssay.
